Results from different studies.
Protocols differ between the studies behind these lines.
Target: Serine/threonine-protein kinase ULK1 (ULK1, Homo sapiens, UniProt O75385)
Sequence (O75385 1-1050, as in one of the studies): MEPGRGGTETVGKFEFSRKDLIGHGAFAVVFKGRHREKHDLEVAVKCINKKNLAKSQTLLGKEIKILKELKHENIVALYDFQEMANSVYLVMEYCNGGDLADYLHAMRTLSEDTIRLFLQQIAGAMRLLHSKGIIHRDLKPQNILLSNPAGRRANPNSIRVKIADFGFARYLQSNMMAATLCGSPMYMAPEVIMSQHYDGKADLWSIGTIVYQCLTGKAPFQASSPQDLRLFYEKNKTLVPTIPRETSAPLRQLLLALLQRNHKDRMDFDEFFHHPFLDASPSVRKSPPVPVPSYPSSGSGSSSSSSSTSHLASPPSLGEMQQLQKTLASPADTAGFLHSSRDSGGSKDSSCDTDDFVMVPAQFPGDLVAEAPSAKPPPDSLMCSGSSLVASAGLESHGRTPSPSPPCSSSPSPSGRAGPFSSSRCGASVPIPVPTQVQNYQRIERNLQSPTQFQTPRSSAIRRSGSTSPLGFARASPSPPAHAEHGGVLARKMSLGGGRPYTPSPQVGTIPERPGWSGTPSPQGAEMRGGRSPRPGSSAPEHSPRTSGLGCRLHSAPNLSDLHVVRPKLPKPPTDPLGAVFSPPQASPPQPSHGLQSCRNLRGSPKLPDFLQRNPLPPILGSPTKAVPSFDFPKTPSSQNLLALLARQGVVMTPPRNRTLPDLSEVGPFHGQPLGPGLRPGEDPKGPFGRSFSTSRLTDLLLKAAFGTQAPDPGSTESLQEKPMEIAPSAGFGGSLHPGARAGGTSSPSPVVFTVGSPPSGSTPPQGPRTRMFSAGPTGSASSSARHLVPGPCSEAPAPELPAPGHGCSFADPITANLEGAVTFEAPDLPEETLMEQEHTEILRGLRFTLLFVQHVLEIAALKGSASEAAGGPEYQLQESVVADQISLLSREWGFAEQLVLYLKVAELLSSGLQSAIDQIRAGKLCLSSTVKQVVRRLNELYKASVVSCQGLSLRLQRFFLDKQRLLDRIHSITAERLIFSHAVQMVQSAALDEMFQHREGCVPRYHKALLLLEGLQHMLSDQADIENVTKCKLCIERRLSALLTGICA

| Compound | effect on | method | concentration | remaining binding [%] |
| --- | --- | --- | --- | --- |
| Cc1cnn2ncc(-c3ccnc(N(C)C)n3)c2c1 | binding |  | 1 µM | 100 |
| COc1cnc(Nc2cccc(S(N)(=O)=O)c2)nc1N1CCN(c2ccccc2)CC1 | binding | competition with immobilised ligand | 1 µM | 73 |
| O=C(c1ccc(Nc2ncc(Cl)c(-c3cc4ccccc4s3)n2)cc1)N1CCC(N2CCCC2)CC1 | binding | competition with immobilised ligand | 1 µM | 1.8 |
| CN(CCCC(F)(F)F)c1nccc(-c2cnn3ncccc23)n1 | binding |  | 1 µM | 79 |
| O=C1CCc2cc(Nc3cc(OC4CCOCC4)c([N+](=O)[O-])cc3Cl)ccc2N1 | cell-free assay | competition with immobilised ligand | 1 µM | 87 |
| COc1ncc2cc3ccccc3nc2c1C#N | cell-free assay | competition with immobilised ligand | 5 µM | 93 |
| CC1=C(C#N)C(c2ccc3c(c2)c(NC(=O)c2ccccc2C)nn3C)C(C#N)=C(C)N1 | cell-free assay | competition with immobilised ligand | 1 µM | 86 |
| O=C(NCCCN1CCOCC1)c1ccc(Nc2nccc(-c3cc4ccccc4s3)n2)cc1 | binding | competition with immobilised ligand | 1 µM | 52 |
| Cc1noc([C@H]2C[C@@H](c3ccc(C(F)(F)F)cc3)CN(C(=O)N3CCS(=O)(=O)C3)C2)n1 | cell-free assay | competition with immobilised ligand | 1 µM | 85 |
| CN(C)c1nccc(-c2cnc3ncccn23)n1 | binding |  | 1 µM | 71 |
| CCS(=O)(=O)c1cc2cc(C[C@](O)(CC(C)(C)c3ccc(F)cc3C(N)=O)C(F)(F)F)[nH]c2cn1 | cell-free assay | competition with immobilised ligand | 1 µM | 100 |
| COc1ccnn2ncc(-c3ccnc(N(C)C)n3)c12 | binding |  | 1 µM | 100 |
| CNCc1ccccc1-c1csc([C@H](C)Nc2nc(C)nc3cc(OC)c(OC)cc23)c1 | cell-free assay | competition with immobilised ligand | 1 µM | 91 |
| O=C(NCC1CCOCC1)c1n[nH]cc1NC(=O)c1c(F)cccc1F | binding | competition with immobilised ligand | 1 µM | 86 |
| c1cncc(-c2cccc(Nc3nccc(NC4CCCCC4)n3)c2)c1 | binding | competition with immobilised ligand | 10 µM | 100 |
| COc1cnc(Nc2cccc(S(N)(=O)=O)c2)nc1N1CCN(c2ccccc2)C(=O)C1 | binding | competition with immobilised ligand | 1 µM | 67 |
| CC1CCCN1c1nccc(-c2cnn3ncccc23)n1 (centres unmarked) | binding |  | 1 µM | 97 |
| CN(C)C(=O)Cn1cc(-c2nc([C@@](C)(c3ccc(-c4cnc(N)nc4)cc3)C3CC3)no2)cn1 | cell-free assay | competition with immobilised ligand | 1 µM | 77 |
| O=C(NCCCN1CCOCC1)c1ccc(Nc2ncc(Cl)c(-c3ccc(Cl)s3)n2)cc1 | binding | competition with immobilised ligand | 1 µM | 3.5 |
| N[C@H]1CCN(c2nccc(-c3cnn4ncccc34)n2)C1 | binding |  | 1 µM | 100 |
